In ChEMBL document CHEMBL1137729, “Synthesis, evaluation and 3D QSAR analysis of novel estradiol-RGD octapeptide conjugates with oral anti-osteoporosis activity” (Eur J Med Chem, 2009):
Active and inactive are the calls of the source. No cut-off for these calls is given here. Residues, ends and D or L forms follow the SMILES beside them. *: point of attachment. Succinyl(O17-estradiol) = C[C@]12CC[C@@H]3c4ccc(O)cc4CC[C@H]3[C@@H]1CC[C@@H]2OC(=O)CCC(=O)*

Key:
[1] = Stability in presence of pepsin at 37 degC after 90 mins; assay type: ADME; conditions: isolated protein, 1.5 h
Mus musculus [2] = assay: Antiosteoporosis activity in ovariectomized ICR mouse assessed as calcium level in serum at 110.3 nmol/kg, po treated for 4 weeks measured after 1 day of last treatment by o-methyl-phenolphthalein method; assay type: functional
Outline: (§1)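 Ovariectomized female mice dosed orally with 110.3 nmol/kg in 0.5% carboxymethylcellulose once daily for 4 weeks, starting day 5 after surgery. Blood taken from the orbit the day after the last dose, stood 30 min, centrifuged 3000g for 20 min, serum stored at −20 °C. Calcium read by o-methylphenolphthalein complexone; phosphorus by molybdenum blue.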

Mus musculus [3] = assay: Antiosteoporosis activity in ovariectomized ICR mouse assessed as phosphorous level in serum at 110.3 nmol/kg, po treated for 4 weeks measured after 1 day of last treatment by molybdenum blue method; assay type: functional; outline: as §1
Mus musculus [4] = assay: Antiosteoporosis activity in ovariectomized ICR mouse assessed as weight of dry femur at 110.3 nmol/kg, po treated for 4 weeks measured after 1 day of last treatment; assay type: functional
Outline: (§2)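 Left femur taken the day after the last dose, cleaned of muscle, length measured, defatted in chloroform–methanol (2:1, 2×3 h), dried 120 °C 6 h and weighed, ashed 800 °C 8 h and weighed. Mineral content = ash/dry weight; femur ash dissolved in 6 N HCl, diluted, calcium by o-methylphenolphthalein complexone. n = 12.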

Mus musculus [5] = assay: Antiosteoporosis activity in ovariectomized ICR mouse assessed as weight of femur ash at 110.3 nmol/kg, po treated for 4 weeks measured after 1 day of last treatment; assay type: functional
Outline: as §2, with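 “Female mice, ovariectomized (sham: laparotomy only); from day 5 post-surgery dosed orally once daily with 110.3 nmol/kg in 0.2 ml 0.5% carboxymethylcellulose for 4 weeks (vehicle to OVX/sham). Left” for “Left”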

Mus musculus [6] = assay: Antiosteoporosis activity in ovariectomized ICR mouse assessed as length of femur at 110.3 nmol/kg, po treated for 4 weeks measured after 1 day of last treatment; assay type: functional
Outline: as §2, with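 “Female mice, ovariectomized (sham: laparotomy only); from day 5 post-surgery dosed orally once daily with 110.3 nmol/kg in 0.2 ml 0.5% carboxymethylcellulose for 4 weeks (vehicle to OVX/sham). Left” for “Left”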

Mus musculus [7] = assay: Antiosteoporosis activity in ovariectomized ICR mouse assessed as calcium content in femur at 110.3 nmol/kg, po treated for 4 weeks measured after 1 day of last treatment by o-methyl-phenolphthalein; assay type: functional
Outline: as §2, with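 “Female mice, ovariectomized (sham: laparotomy only); from day 5 post-surgery dosed orally once daily with 110.3 nmol/kg in 0.2 ml 0.5% carboxymethylcellulose for 4 weeks (vehicle to OVX/sham). Left” for “Left”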

Mus musculus [8] = assay: Antiosteoporosis activity in ovariectomized ICR mouse assessed as phosphorous content in femur at 110.3 nmol/kg, po treated for 4 weeks measured after 1 day of last treatment by molybdenum blue method; assay type: functional
Mus musculus [9] = assay: Antiosteoporosis activity in ovariectomized ICR mouse assessed as mineral content in femur at 110.3 nmol/kg, po treated for 4 weeks measured after 1 day of last treatment; assay type: functional
Outline: as §2, with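 “Female mice, ovariectomized (sham: laparotomy only); from day 5 post-surgery dosed orally once daily with 110.3 nmol/kg in 0.2 ml 0.5% carboxymethylcellulose for 4 weeks (vehicle to OVX/sham). Left” for “Left”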

Mus musculus [10] = assay: Toxicity in ovariectomized ICR mouse assessed as spleen weight at 110.3 nmol/kg, po treated for 4 weeks measured after 1 day of last treatment; assay type: organism-based; conditions: in vivo, 24 h
Outline: (§3)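 OVX mice dosed orally once daily with 110.3 nmol/kg in 0.5% carboxymethylcellulose for 4 weeks. The day after the last dose, mice were anesthetized with pentobarbital (40.0 mg/kg ip) and killed; uteri, lungs, livers and spleens were removed and weighed directly and their morphology noted.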

Mus musculus [11] = assay: Toxicity in ovariectomized ICR mouse assessed as lung weight at 110.3 nmol/kg, po treated for 4 weeks measured after 1 day of last treatment; assay type: organism-based; conditions: in vivo, 24 h; outline: as §3
Mus musculus [12] = assay: Toxicity in ovariectomized ICR mouse assessed as kidney weight at 110.3 nmol/kg, po treated for 4 weeks measured after 1 day of last treatment; assay type: organism-based; conditions: in vivo, 24 h
Mus musculus [13] = assay: Toxicity in ovariectomized ICR mouse assessed as liver weight at 110.3 nmol/kg, po treated for 4 weeks measured after 1 day of last treatment; assay type: organism-based; conditions: in vivo, 24 h; outline: as §3
Mus musculus [14] = assay: Toxicity in ovariectomized ICR mouse assessed as effect on tail bleeding time at 110.3 nmol/kg, po treated for 4 weeks measured after 30 mins of last treatment; assay type: organism-based; conditions: in vivo, 0.5 h
Outline: (§4)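 OVX mice received 110.3 nmol/kg orally in 0.5% carboxymethylcellulose daily for 4 weeks. At 30 and 90 min after the last dose, a 2 mm tail cut was made with the mouse in a tube holder; blood was blotted every 30 s until bleeding stopped, and the time was recorded as bleeding time.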

Mus musculus [15] = assay: Toxicity in ovariectomized ICR mouse assessed as effect on tail bleeding time at 110.3 nmol/kg, po treated for 4 weeks measured after 90 mins of last treatment; assay type: organism-based; conditions: in vivo, 1.5 h; outline: as §4
Mus musculus [16] = assay: Toxicity in ovariectomized ICR mouse assessed as effect on uterine weight at 110.3 nmol/kg, po treated for 4 weeks measured after 1 day of last treatment; assay type: organism-based; conditions: in vivo, 24 h; outline: as §3
Mus musculus [17] = assay: Antiosteoporosis activity in osteoporotic female mouse at 0.11 umol/kg, po; assay type: functional, organism-based
Outline: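 Dose-finding pre-treatment: series of oral doses given to osteoporotic female mice; ex vivo anti-osteoporosis activity assessed to assign a general dose for all later experiments.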

Mus musculus [18] = assay: Toxicity in osteoporotic female mouse at 0.11 umol/kg, po; assay type: organism-based; conditions: in vivo
Mus musculus [19] = species on record: Mus musculus; assay: Inhibition of ADP-induced platelet aggregation in osteoporotic female mouse by ex vivo platelet aggregation assay; assay type: functional, organism-based
Mus musculus [20] = species on record: Mus musculus; assay: Inhibition of PAF-induced platelet aggregation in osteoporotic female mouse by ex vivo platelet aggregation assay; assay type: functional, organism-based
Mus musculus [21] = assay: Antiosteoporosis activity in osteoporotic female mouse at 4 umol/kg, po; assay type: functional, organism-based
[22] = Stability in presence of pepsin at 37 degC after 4 hrs; assay type: ADME; conditions: isolated protein

In the case of `N=C(N)NCCC[C@H](N)C(=O)NCC(=O)N[C@@H](CC(=O)O)C(=O)N[C@@H](Cc1ccccc1)C(=O)O` (H-RGDF-OH), the Stability [1] is reported as “Unstable”.
For `C[C@]12CC[C@@H]3c4ccc(O)cc4CC[C@H]3[C@@H]1CC[C@@H]2OC(=O)CCC(=O)N[C@@H](CCCNC(=N)N)C(=O)NCC(=O)N[C@@H](CC(=O)O)C(=O)N[C@@H](Cc1ccccc1)C(=O)N[C@@H](CCCNC(=N)N)C(=O)NCC(=O)N[C@@H](CC(=O)O)C(=O)N[C@@H](Cc1ccccc1)C(=O)O` ({Succinyl(O17-estradiol)}-RGDFRGDF-OH), the Activity (Mus musculus [2]) was 3.01 mM, the Activity (Mus musculus [3]) was 3.01 mM and the Activity (Mus musculus [4]) was 56.6 mg. The Activity (Mus musculus [5]) was 36.87 mg, the Activity (Mus musculus [6]) was 1.64 cm and the Activity (Mus musculus [7]) was 64.36%. For the same molecule, the Activity (Mus musculus [8]) was 21.56%, the Activity (Mus musculus [9]) was 0.625% and the Activity (Mus musculus [10]) was 0.135 g. For the same molecule, the Activity (Mus musculus [11]) was 0.109 g, the Activity (Mus musculus [12]) was 0.16 g and the Activity (Mus musculus [13]) was 1.266 g. The Time (Mus musculus [14]) was 584 s, the Time (Mus musculus [15]) was 571 s and the Activity (Mus musculus [16]) was 0.06 g. For the same molecule, the Activity (Mus musculus [17]) was “Active” and the Activity (Mus musculus [18]) was “Non-toxic”.
For H-RGDFRGDF-OH, the IC50 (Mus musculus [19]) was 0.31 µmol/kg, the IC50 (Mus musculus [20]) was 0.26 µmol/kg and the Activity (Mus musculus [21]) was “inactive”. The Stability [22] was “Stable”.
